Where “and” joins values, the source holds several entries; their conditions need not be identical. Identical values can stand only once. Calls of active or inactive are those of the source.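 Rule for the calls: active = remaining nuclease activity at or below 52% of the solvent-only control; inactive = the rest.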
Target: RecBCD enzyme subunit RecC (Escherichia coli (strain K12)) + RecBCD enzyme subunit RecB (Escherichia coli (strain K12)) (UniProt P07648+P08394)
Assay: RecBCD dsDNA exonuclease activity remaining – biochemical, radioactivity readout, 100 µM single dose, counter-screen for AddAB inhibitor project, late-stage follow-up (AID 623921)
Conditions: purified RecBCD, [3H] dsDNA nuclease, TCA-soluble radioactivity; at 100 µM; active compounds read low
Summary of the method: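 Test system: purified E. coli RecBCD / Compound: single nominal 100 µM compound dose, 5% DMSO final / Timing: enzyme-compound mix on ice, 20 min reaction at 37 °C / Technique: scintillation counting of acid-soluble tritium after TCA precipitation / Evaluation: remaining nuclease activity as % of DMSO reactions, background-subtracted / Benchmarks: DMSO reactions and no-enzyme background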

Chain of RecBCD enzyme subunit RecC (Escherichia coli (strain K12)) + RecBCD enzyme subunit RecB (Escherichia coli (strain K12)) (P07648 whole entry, looked up): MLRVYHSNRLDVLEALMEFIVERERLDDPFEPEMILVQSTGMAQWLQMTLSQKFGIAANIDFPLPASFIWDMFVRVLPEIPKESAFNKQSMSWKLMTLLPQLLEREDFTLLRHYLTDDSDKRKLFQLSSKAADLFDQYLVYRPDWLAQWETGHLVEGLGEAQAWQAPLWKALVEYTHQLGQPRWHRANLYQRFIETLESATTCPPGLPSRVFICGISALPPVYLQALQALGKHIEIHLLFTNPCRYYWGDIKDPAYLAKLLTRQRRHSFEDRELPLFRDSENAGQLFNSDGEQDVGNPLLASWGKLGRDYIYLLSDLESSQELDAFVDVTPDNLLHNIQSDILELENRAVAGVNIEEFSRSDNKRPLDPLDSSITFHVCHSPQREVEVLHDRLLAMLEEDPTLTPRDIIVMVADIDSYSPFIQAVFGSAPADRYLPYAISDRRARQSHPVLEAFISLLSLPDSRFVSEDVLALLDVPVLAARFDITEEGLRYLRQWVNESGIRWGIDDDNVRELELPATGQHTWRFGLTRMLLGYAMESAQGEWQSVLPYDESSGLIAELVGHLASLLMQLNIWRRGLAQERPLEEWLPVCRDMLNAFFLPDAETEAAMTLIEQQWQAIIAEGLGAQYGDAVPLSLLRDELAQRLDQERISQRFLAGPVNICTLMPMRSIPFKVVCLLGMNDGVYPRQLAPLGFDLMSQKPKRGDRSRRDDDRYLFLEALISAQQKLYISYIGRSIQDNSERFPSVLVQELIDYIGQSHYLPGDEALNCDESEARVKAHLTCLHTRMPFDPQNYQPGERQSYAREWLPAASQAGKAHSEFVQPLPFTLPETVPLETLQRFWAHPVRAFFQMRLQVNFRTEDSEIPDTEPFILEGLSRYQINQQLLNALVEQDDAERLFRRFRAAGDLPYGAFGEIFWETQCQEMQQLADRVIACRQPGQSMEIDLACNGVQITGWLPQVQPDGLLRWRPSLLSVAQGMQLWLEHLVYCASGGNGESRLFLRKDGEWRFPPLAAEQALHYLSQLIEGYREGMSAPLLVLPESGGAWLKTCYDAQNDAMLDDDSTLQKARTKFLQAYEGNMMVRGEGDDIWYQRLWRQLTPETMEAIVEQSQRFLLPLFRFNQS
Chain of RecBCD enzyme subunit RecC (Escherichia coli (strain K12)) + RecBCD enzyme subunit RecB (Escherichia coli (strain K12)) (P08394 whole entry, looked up): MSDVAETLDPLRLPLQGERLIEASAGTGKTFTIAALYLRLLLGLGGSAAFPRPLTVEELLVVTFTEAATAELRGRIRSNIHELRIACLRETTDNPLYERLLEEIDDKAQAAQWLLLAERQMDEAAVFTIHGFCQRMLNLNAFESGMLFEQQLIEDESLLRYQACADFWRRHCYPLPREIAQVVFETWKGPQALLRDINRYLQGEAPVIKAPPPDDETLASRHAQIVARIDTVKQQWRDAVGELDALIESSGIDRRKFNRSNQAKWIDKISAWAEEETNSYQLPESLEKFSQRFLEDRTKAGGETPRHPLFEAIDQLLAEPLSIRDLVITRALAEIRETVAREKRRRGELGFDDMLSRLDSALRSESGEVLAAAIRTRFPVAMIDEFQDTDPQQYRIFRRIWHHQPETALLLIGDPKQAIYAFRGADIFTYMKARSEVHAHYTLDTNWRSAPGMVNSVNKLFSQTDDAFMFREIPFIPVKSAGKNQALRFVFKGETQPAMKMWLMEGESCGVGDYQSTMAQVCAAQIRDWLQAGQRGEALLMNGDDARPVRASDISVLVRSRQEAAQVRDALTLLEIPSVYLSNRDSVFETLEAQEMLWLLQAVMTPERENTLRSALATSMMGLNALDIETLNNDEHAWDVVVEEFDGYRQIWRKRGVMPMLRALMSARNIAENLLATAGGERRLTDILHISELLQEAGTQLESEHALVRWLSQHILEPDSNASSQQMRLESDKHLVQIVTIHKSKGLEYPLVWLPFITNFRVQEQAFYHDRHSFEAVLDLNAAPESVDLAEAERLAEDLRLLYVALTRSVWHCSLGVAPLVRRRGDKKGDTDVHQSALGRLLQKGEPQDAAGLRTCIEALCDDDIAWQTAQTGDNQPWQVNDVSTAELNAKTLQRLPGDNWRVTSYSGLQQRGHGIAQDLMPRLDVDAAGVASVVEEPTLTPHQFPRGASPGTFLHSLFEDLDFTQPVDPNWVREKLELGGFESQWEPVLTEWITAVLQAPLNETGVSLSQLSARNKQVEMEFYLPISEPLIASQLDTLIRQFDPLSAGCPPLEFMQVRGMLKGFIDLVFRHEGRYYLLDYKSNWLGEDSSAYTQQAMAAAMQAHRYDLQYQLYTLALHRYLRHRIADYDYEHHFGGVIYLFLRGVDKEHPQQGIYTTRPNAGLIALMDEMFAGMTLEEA

| remaining enzyme activity | Structure (SMILES) |
| --- | --- |
| 110% (inactive) | CC1CCc2c(sc(NC(=O)c3ccc([N+](=O)[O-])o3)c2N)C1 (stereo not drawn) |
| 71% (inactive) | Cn1nccc1C(=O)Nc1sc2c(c1C#N)CCCC2 |
| 84% (inactive) | CCn1cc(C(=O)O)c(=O)c2cnc(N3CCN(C(=S)NC(=O)c4ccco4)CC3)nc21 |
| 41% | N#Cc1c(NC(=O)c2ccco2)sc2c1CCC2 |
| 76% (inactive) | CSc1ncc(Cl)c(C(=O)Nc2sc3c(c2C(=O)NC2CCS(=O)(=O)C2)CCC(C)C3)n1 (stereo not drawn) |
| 21% and 30% | N#Cc1c(NC(=O)c2cnccn2)sc2c1CCCC2 |
| 110% (inactive) | CCn1cc(C(=O)O)c(=O)c2cnc(N3CCNCC3)nc21 |
| -1% | CCn1cc(C(=O)O)c(=O)c2cnc(N3CCN(C(=S)Nc4ccc(Cl)cc4)CC3)nc21 |
| 7% | CCn1cc(C(=O)O)c(=O)c2cnc(N3CCN(C(=S)NCc4ccccc4)CC3)nc21 |
| 94% (inactive) | N#Cc1c(NC(=O)c2ccccc2)sc2c1CCC2 |
| 45% | CCn1cc(C(=O)O)c(=O)c2cc(F)c(N3CCN(C(=S)Nc4ccccc4C(F)(F)F)CC3)cc21 |
| 98% (inactive) | Nc1c(NC(=O)c2ccc([N+](=O)[O-])o2)sc2c1CCCC2 |
| -2% | CCn1cc(C(=O)O)c(=O)c2cnc(N3CCN(C(=S)Nc4cccc(C(F)(F)F)c4)CC3)nc21 |
| 88% (inactive) | COC(=O)c1c(-c2cccc(C)c2)csc1NC(=O)c1cnccn1 |
| 35% | CCn1cc(C(=O)O)c(=O)c2cnc(N3CCN(C(=S)NC)CC3)nc21 |
| 88% (inactive) | CSc1ncc(Cl)c(C(=O)Nc2sc3c(c2C#N)CCC(C)C3)n1 (stereo not drawn) |
| 1% | CCn1cc(C(=O)O)c(=O)c2cnc(N3CCN(C(=S)NC(C)c4ccccc4)CC3)nc21 (stereo not drawn) |
| 31% | CCn1cc(C(=O)O)c(=O)c2cnc(N3CCN(C(=S)Nc4ccccc4F)CC3)nc21 |
| 34% | CCn1cc(C(=O)O)c(=O)c2cnc(N3CCN(C(=S)Nc4ccc5c(c4)OCCO5)CC3)nc21 |
| 83% (inactive) | CC1CCc2c(sc(NC(=O)c3cnccn3)c2C#N)C1 (stereo not drawn) |
| 84% (inactive) | Cc1ccc(C(=O)Nc2sc3c(c2C#N)CCC3)o1 |
| 26% | CCn1cc(C(=O)O)c(=O)c2cnc(N3CCN(C(=S)Nc4ccccc4OC)CC3)nc21 |
| 110% (inactive) | N#Cc1c(NC(=O)c2cccc(F)c2)sc2c1CCCC2 |
| 110% (inactive) | CC1CCc2c(sc(NC(=O)c3ccc([N+](=O)[O-])o3)c2C#N)C1 (stereo not drawn) |
| 51% | Cc1sc(NC(=O)c2ccc(Br)o2)c(C#N)c1C |
| 110% (inactive) | N#Cc1c(NC(=O)c2ccccc2C(=O)O)sc2c1CCCC2 |
| 106% (inactive) | Cc1ccc(C(=O)Nc2sc3c(c2C#N)CCCCC3)o1 |

| remaining enzyme activity | Structure (SMILES) |
| --- | --- |
| 58% (inactive) | CCn1cc(C(=O)O)c(=O)c2cnc(N3CCN(C(=S)NC(=O)c4ccccc4Cl)CC3)nc21 |
| 77% (inactive) | N#Cc1c(NC(=O)C2CC=CCC2C(=O)O)sc2c1CCC2 (stereo not drawn) |
| 89% (inactive) | CC1CCc2c(sc(NC(=O)c3cccs3)c2C#N)C1 (stereo not drawn) |
| 1% | CCn1cc(C(=O)O)c(=O)c2cnc(N3CCN(C(=S)NC4CC5CCC4C5)CC3)nc21 (stereo not drawn) |
| 83% (inactive) | CCn1cc(C(=O)O)c(=O)c2cnc(N3CCN(C(=O)Nc4ccccc4)CC3)nc21 |
| 40% | CCn1cc(C(=O)O)c(=O)c2cnc(N3CCN(C(=S)NC(=O)c4cccnc4)CC3)nc21 |
| 28% | COC(=O)c1c(-c2ccccc2)csc1NC(=O)c1cnccn1 |
| 110% (inactive) | N#Cc1c(NC(=O)c2ccc([N+](=O)[O-])o2)sc2c1CCCC2 |
| 85% (inactive) | CCC(C)(C)C1CCc2c(sc(NC(=O)c3cnccn3)c2C#N)C1 (stereo not drawn) |
| 11% | CCn1cc(C(=O)O)c(=O)c2cnc(N3CCN(C(=S)NC(=O)c4cccc(C)c4)CC3)nc21 |
| 28% | CCn1cc(C(=O)O)c(=O)c2cnc(N3CCN(C(=S)Nc4ccccc4Cl)CC3)nc21 |
| 120% (inactive) | N#Cc1c(NC(=O)c2ccc(-c3ccccc3[N+](=O)[O-])o2)sc2c1CCCC2 |
| 44% | Cc1sc(NC(=O)c2cnccn2)c(C(=O)OC(C)C)c1-c1ccccc1 |
| 26% | CNC(=O)c1c(NC(=O)c2nc(SCc3ccccc3)ncc2Cl)sc2c1CCCC2 |
| 30% | CCn1cc(C(=O)O)c(=O)c2cnc(N3CCN(C(=S)Nc4ccccc4C(F)(F)F)CC3)nc21 |
| 19% | CCn1cc(C(=O)O)c(=O)c2cnc(N3CCN(C(=S)Nc4ccc(F)cc4)CC3)nc21 |
| 34% | N#Cc1c(NC(=O)c2cc(-c3ccccc3)on2)sc2c1CCCC2 |
| 90% (inactive) | CC1(C)Cc2c(sc(NC(=O)c3ccco3)c2C#N)CO1 |
| 71% (inactive) | N#Cc1c(NC(=O)c2cnccn2)sc2c1CCCCCC2 |
| 63% (inactive) | C=CCNC(=S)N1CCN(c2ncc3c(=O)c(C(=O)O)cn(CC)c3n2)CC1 |
| 4% | CCn1cc(C(=O)O)c(=O)c2cnc(N3CCN(C(=S)Nc4ccc5c(c4)OCO5)CC3)nc21 |
| 40% | CCn1cc(C(=O)O)c(=O)c2cnc(N3CCN(C(=S)Nc4ccccc4C)CC3)nc21 |
| 78% (inactive) | COC(=O)c1c(NC(=O)c2cnccn2)sc2c1CCCC2 |
| 23% | CCn1cc(C(=O)O)c(=O)c2cnc(N3CCN(C(=S)Nc4ccccc4)CC3)nc21 |
| 12% | CCn1cc(C(=O)O)c(=O)c2cc(F)c(N3CCN(C(=S)Nc4cccc(C(F)(F)F)c4)CC3)cc21 |
| 85% (inactive) | NC(=O)c1c(NC(=O)c2cnccn2)sc2c1CCCC2 |
